This is an account of results in ChEMBL document CHEMBL4049458, “Structure-Based Optimization of Thiophene[3,2-d]pyrimidine Derivatives as Potent HIV-1 Non-nucleoside Reverse Transcriptase Inhibitors with Improved Potency against Resistance-Associated Variants” (J Med Chem, 2017).

Bounds are passed on as bounds.

Data set [1] is described as follows: Selectivity index, ratio of CC50 for human MT4 cells to EC50 for reverse transcriptase Y181C mutant in human MT4 cells infected HIV1 3B. Particulars: MT4 cells.
A short description of data set [2]: Selectivity index, ratio of CC50 for human MT4 cells to EC50 for wild type HIV1 3B harboring reverse transcriptase infected in human MT4 cells. The note with it: MT4 cells.
Data set [3] in a line: Selectivity index, ratio of CC50 for human MT4 cells to EC50 for reverse transcriptase F227L/V106A double mutant in human MT4 cells infected HIV1 3B. The note with it: MT4 cells.
Data set [4] is described as follows: Selectivity index, ratio of CC50 for human MT4 cells to EC50 for reverse transcriptase E138K mutant in human MT4 cells infected HIV1 3B. The note with it: MT4 cells.
Data set [5] is described as follows: Selectivity index, ratio of CC50 for human MT4 cells to EC50 for reverse transcriptase Y188L mutant in human MT4 cells infected HIV1 3B. The note with it: MT4 cells.
The nature of data set [6]: Selectivity index, ratio of CC50 for human MT4 cells to EC50 for reverse transcriptase L100I mutant in human MT4 cells infected HIV1 3B. The note with it: MT4 cells.
Data set [7] can be described thus: Selectivity index, ratio of CC50 for human MT4 cells to EC50 for reverse transcriptase K103N mutant in human MT4 cells infected HIV1 3B. The note with it: MT4 cells.
For data set [8], the system named is Human immunodeficiency virus 2. As to the kind of experiment: Antiviral activity against HIV2 ROD harboring reverse transcriptase infected in human MT4 cells assessed as protection against virus induced cytotoxicity after 5 days by MTT assay. Particulars: Human immunodeficiency virus 2, ISOLATE ROD, MT4, 120 h. In kind it is functional, cell-based.
Data set [9] deals with Human immunodeficiency virus 1. As to the kind of experiment: Antiviral activity against wild type HIV1 3B harboring reverse transcriptase infected in human MT4 cells assessed as protection against virus induced cytotoxicity after 5 days by MTT assay. It is filed as functional, cell-based. The note with it: Human immunodeficiency virus 1, 3B, MT4, 120 h.
A short description of data set [10]: Selectivity index, ratio of CC50 for human MT4 cells to EC50 for HIV1 RES056 reverse transcriptase K103N/Y181C double mutant infected in human MT4 cells. Particulars: MT4 cells.
A short description of data set [11]: Cytotoxicity against human MT4 cells assessed as cell viability after 5 days by MTT assay. It is filed as cell-based.
The nature of data set [12]: Inhibition of recombinant wild type HIV1 3B reverse transcriptase infected in human MT4 cells assessed as decrease in biotin-dUTP incorporation after 1 hr. It is filed as cell-based. The note with it: Human immunodeficiency virus 1, 3B, MT4, 1 h. The method, boiled down:
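Recombinant HIV-1 RT assayed with a kit ELISA. Enzyme, reconstituted template and nucleotides (DIG-dUTP, biotin-dUTP, dTTP) were incubated in incubation buffer with or without inhibitor for 1 h at 37 °C. Product was captured on streptavidin plates for 1 h at 37 °C, then anti-DIG-POD was added for 1 h at 37 °C, followed by ABTS. Read at OD405.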

Regarding `Cc1cc(C#N)cc(C)c1Oc1nc(NC2CCC(NCc3ccc(O)cc3)CC2)nc2ccsc12` (stereo not given), the selectivity ratio is less than 1 in data set [1]; 15 in data set [2]; less than 1 in data set [3]; 5 in data set [4]; less than 1 in data set [5]; less than 1 in data set [6]. The selectivity ratio in [7] was 4; in data set [10] it was less than 1. For the same compound, the EC50 in [8] was greater than 20.1 µM; in data set [9], 1.31 µM. Also, the CC50 at 120 h in [11] was found to be 20.1 µM.
Regarding `Cc1cc(/C=C/C#N)cc(C)c1Oc1nc(NC2CCN(Cc3ccc([N+](=O)[O-])cc3)CC2)nc2ccsc12`, the selectivity ratio is 115 in [1]; 456 in data set [2]; 33 in data set [3]; 86 in data set [4]; 30 in [5]; 134 in [6]. Further, the figures for the selectivity ratio in data set [7] and in data set [10] were 365 and 32, respectively. Further, the EC50 in data set [8] was greater than 3.52 µM; in [9], 0.00773 µM. For the same compound, the CC50 at 120 h in data set [11] is 3.52 µM.
As for `Cc1cc(/C=C/C#N)cc(C)c1Oc1nc(NC2CCN(Cc3cccc(Br)c3)CC2)nc2ccsc12`, the selectivity ratio was determined as 62 in data set [1]; 308 in data set [2]; 85 in data set [3]; 61 in data set [4]; 48 in data set [5]; 279 in data set [6]. Further, the selectivity ratio in data set [7] was 269; in data set [10] it was 37. In addition, the EC50 is greater than 7.95 µM in [8] and 0.0258 µM in [9]. For the same compound, the CC50 at 120 h in [11] turned out to be 7.95 µM.
As to `Cc1cc(C#N)cc(C)c1Oc1nc(NC2CCC(NCc3cccc(C(F)(F)F)c3)CC2)nc2ccsc12` (stereo not given), the selectivity ratio in [1] was less than 1; in data set [2] it was 4; in data set [3], less than 1; in data set [4], less than 1; in data set [5], less than 1; in [6] it was less than 1. Also, the selectivity ratio in data set [7] and in [10] was less than 1 each time. Also, the EC50 was greater than 0.707 µM in [8] and 0.174 µM in data set [9]. For the same compound, the CC50 at 120 h in [11] was 0.707 µM.
For the compound `Cc1cc(/C=C/C#N)cc(C)c1Oc1nc(NC2CCN(Cc3cccc(Cl)c3)CC2)nc2ccsc12`, the selectivity ratio in data set [1] is 69; in [2] it was 188; in data set [3] it was 72; in [4], 37; in data set [5], 29; in [6], 163. The selectivity ratio in [7] is 164; in data set [10], 33. Also, the EC50 in [8] was greater than 4.88 µM; in data set [9], 0.0259 µM. The CC50 at 120 h in data set [11] was determined as 4.88 µM.
As to `Cc1cc(/C=C/C#N)cc(C)c1Oc1nc(NC2CCN(Cc3ccc(Br)cc3)CC2)nc2ccsc12`, the selectivity ratio in data set [1] was found to be 53; in data set [2], 240; in [3], 42; in [4] it was 44; in data set [5], 24; in [6] it was 117. Moreover, the selectivity ratio in data set [7] turned out to be 227; in data set [10], 44. The EC50 in [8] is greater than 6.79 µM; in data set [9] it was 0.0283 µM. In [11], the CC50 at 120 h is 6.79 µM.
`Cc1cc(/C=C/C#N)cc(C)c1Oc1nc(NC2CCN(Cc3ccc(Cl)cc3)CC2)nc2ccsc12`: the selectivity ratio came to 51 in [1]; 156 in data set [2]; 37 in data set [3]; 26 in [4]; 22 in data set [5]; 93 in [6]. Also, the selectivity ratio in [7] was found to be 159; in data set [10], 20. For the same compound, the EC50 in data set [8] is greater than 3.98 µM; in [9] it was 0.0256 µM. Further, in data set [11], the CC50 at 120 h amounted to 3.98 µM.
With `Cc1cc(C#N)cc(C)c1Oc1nc(NC2CCC(NCc3ccc(S(N)(=O)=O)cc3)CC2)nc2ccsc12` (stereo not given), in data set [9], the EC50 was 0.0422 µM. For the same compound, in [11], the CC50 at 120 h was determined as 3.69 µM. Moreover, the IC50 in data set [12] was found to be 4.02 µM.
In the case of `Cc1cc(/C=C/C#N)cc(C)c1Oc1nc(NC2CCN(Cc3ccccc3F)CC2)nc2ccsc12`, the selectivity ratio in [1] turned out to be 83; in data set [2], 392; in [3], 61; in data set [4] it was 74; in [5], 18; in [6] it was 32. The figures for the selectivity ratio in data set [7] and in data set [10] were 361 and 14, respectively. For the same compound, the EC50 in data set [8] was greater than 2.48 µM; in data set [9] it was 0.00634 µM. Further, the CC50 at 120 h in data set [11] worked out at 2.48 µM.
`Cc1cc(/C=C/C#N)cc(C)c1Oc1nc(NC2CCN(Cc3ccc(S(C)(=O)=O)cc3)CC2)nc2ccsc12`: the EC50 in data set [9] came out at 0.00232 µM. For the same compound, the half-maximal cytotoxic concentration (CC50) at 120 h in data set [11] came to 1.8 µM. In data set [12], the IC50 worked out at 0.89 µM.
Turning to `Cc1cc(/C=C/C#N)cc(C)c1Oc1nc(NC2CCN(Cc3ccccn3)CC2)nc2ccsc12`, the selectivity ratio in data set [1] was 418; in data set [2] it was 1150; in [3], 144; in data set [4], 517; in data set [5], 92; in [6], 210. The selectivity ratio in [7] is 724; in data set [10] it was 32. Moreover, the figures for the EC50 in data set [8] and in [9] were greater than 3.85 µM and 0.00336 µM, respectively. Moreover, the half-maximal cytotoxic concentration (CC50) at 120 h in [11] was 3.85 µM.
As to `Cc1cc(/C=C/C#N)cc(C)c1Oc1nc(NC2CCN(Cc3ccc(C#N)cc3)CC2)nc2ccsc12`, the selectivity ratio in data set [1] came to 86; in data set [2], 509; in [3], 118; in [4], 91; in data set [5], 81; in data set [6] it was 364. Moreover, the selectivity ratio in data set [7] came out at 494; in data set [10], 45. In addition, the figures for the EC50 in data set [8] and in data set [9] were greater than 2.68 µM and 0.00526 µM, respectively. The CC50 at 120 h in [11] was 2.67 µM.
As for `Cc1cc(/C=C/C#N)cc(C)c1Oc1nc(NC2CCN(Cc3ccccc3Br)CC2)nc2ccsc12`, the selectivity ratio stood at 45 in data set [1]; 140 in data set [2]; 63 in [3]; 39 in [4]; 37 in [5]; 117 in [6]. Moreover, the selectivity ratio in data set [7] amounted to 124; in data set [10], 16. For the same compound, the EC50 was greater than 5.61 µM in data set [8] and 0.0402 µM in [9]. Besides, in data set [11], the CC50 at 120 h is 5.61 µM.
Regarding `Cc1cc(/C=C/C#N)cc(C)c1Oc1nc(NC2CCN(Cc3ccccc3C#N)CC2)nc2ccsc12`, the selectivity ratio is 66 in data set [1]; 236 in data set [2]; 60 in [3]; 53 in data set [4]; 18 in [5]; 151 in data set [6]. The selectivity ratio in data set [7] amounted to 130; in data set [10], 7. The EC50 in [8] was greater than 2.28 µM; in data set [9] it was 0.00966 µM. In [11], the CC50 at 120 h is 2.28 µM.
As to `Cc1cc(/C=C/C#N)cc(C)c1Oc1nc(NC2CCN(Cc3ccncc3)CC2)nc2ccsc12`, the selectivity ratio in [1] is 825; in data set [2], 1430; in data set [3], 322; in data set [4] it was 560; in data set [5], 148; in data set [6], 752. Moreover, the results for the selectivity ratio in data set [7] and in [10] were 859 and 162, respectively. Further, the EC50 in data set [8] is greater than 4.78 µM; in [9], 0.00334 µM. Moreover, the CC50 at 120 h in [11] was 4.78 µM.
`Cc1ccccc1CN1CCC(Nc2nc(Oc3c(C)cc(/C=C/C#N)cc3C)c3sccc3n2)CC1`: the selectivity ratio in data set [1] amounted to 33; in data set [2], 180; in [3], 46; in data set [4], 22; in data set [5], 16; in data set [6] it was 60. Also, the selectivity ratio in data set [7] came to 114; in [10], 3. For the same compound, the EC50 in data set [8] is greater than 2.83 µM; in data set [9] it was 0.0157 µM. In addition, the CC50 at 120 h in [11] worked out at 2.83 µM.
